# Measured values as given in paper PMC8857066 (Bioorganic & medicinal chemistry letters, 2022).
# Tests used:
# [1] = target: T1, fluorescein-labeled WIL-FL LC dimer (WIL-FL*) (Homo sapiens, UniProt P01721, K101C); settings: previous study; cited from earlier work
# [2] = target: T1, fluorescein-labeled WIL-FL LC dimer (WIL-FL*); experiment: protease-coupled fluorescence polarization; format: biochemical
# [3] = target: fluorescein-labeled WIL-FL* T46L/F49Y LC dimer (Homo sapiens, UniProt P01721, K101C/T66L); experiment: protease-coupled fluorescence polarization; format: biochemical; settings: for increased potency compared to stabilizer 1 in the PCFP assays (up to): highest ratio across the two PCFP assays (WIL-FL* and WIL-FL* T46L/F49Y)
# [4] = test system: unlabeled WIL-FL LC dimer; experiment: proteinase K sensitivity assay, single dose; format: biochemical, human; settings: 10 μM stabilizer
# Outline: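 Unlabelled WIL-FL LC dimer (2.5 μM) was treated with test compound (10 μM) and proteinase K (50 nM) for 2 h at 37 °C. Remaining intact dimer was quantified by size-exclusion chromatography. Fold protection is the fraction of dimer remaining with compound, corrected for residual dimer in the vehicle (1% DMSO) control. Mean of ≥3 independent replicates ± 1 SD.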
# [5] = test system: FL LC dimers; settings: cited from earlier work
# T1 sequence (P01721 20-117 K101C): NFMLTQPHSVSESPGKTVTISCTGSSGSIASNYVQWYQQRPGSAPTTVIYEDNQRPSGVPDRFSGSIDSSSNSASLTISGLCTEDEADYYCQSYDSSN
# Chain of fluorescein-labeled WIL-FL* T46L/F49Y LC dimer (P01721 20-117 T66L/K101C): as the sequence (P01721 20-117 K101C) above, with T47L counted along it
smiles,measurement,setting,value
CCN(CC)c1ccc2c(C)c(CCOC(=O)NCc3ccccc3)c(=O)oc2c1 [2-(7-(diethylamino)-4-methyl-2-oxo-2H-chromen-3-yl)ethyl benzylcarbamate],improved potency compared to 1 in the PCFP assays,[1],more than ten-fold
CCN(CC)c1ccc2c(C)c(CCC(=O)NCCc3cccnc3)c(=O)oc2c1 [Compound 11],potency increase for WIL-FL* compared to stabilizer 1,[2]; ratio of EC50 values,2.6 fold
same,potency increase for WIL-FL* T46L/F49Y compared to stabilizer 1,[3]; ratio of EC50 values,two-fold
same,increase in fold protection for unlabeled WIL-FL compared to stabilizer 1,[4],0.33
CCN(CC)c1ccc2c(C)c(CCNC(=O)CCc3ccccc3)c(=O)oc2c1 [Compound 16],maximal fluorescence polarization compared to compound 1,[2]; PCFP dose-response (Figure S3),lower
CCN(CC)c1ccc2c(C)c(CCNC(=O)NCc3cccc(-c4c[nH]cn4)c3)c(=O)oc2c1 [Compound 21],increased potency compared to stabilizer 1 in the PCFP assays (up to),[3],up to 56 fold
CCN(CC)c1ccc2c(C)c(CCNC(=O)NCc3ccc4ccccc4c3)c(=O)oc2c1 [Compound 23],increased potency compared to stabilizer 1 in the PCFP assays (up to),[3],≤ 150 fold
CN(C)c1ccc2nc3ccc(=[N+](C)C)cc-3sc2c1 [methylene blue],stabilization of FL LC dimers,[5],do not stabilize FL LC dimers
O=C(O)c1cc(/N=N/c2ccc(S(=O)(=O)Nc3ccccn3)cc2)ccc1O [sulfasalazine],stabilization of FL LC dimers,[5],do not stabilize FL LC dimers
